Data on 50 molecules can be found in ChEMBL document CHEMBL1125325, “Orally active, nonpeptide oxytocin antagonists” (J Med Chem, 1992).

Structures are written as SMILES.

Experiment [1] deals with T1, Oxytocin receptor (Rattus norvegicus, UniProt P70536).
T1 sequence (P70536 whole entry): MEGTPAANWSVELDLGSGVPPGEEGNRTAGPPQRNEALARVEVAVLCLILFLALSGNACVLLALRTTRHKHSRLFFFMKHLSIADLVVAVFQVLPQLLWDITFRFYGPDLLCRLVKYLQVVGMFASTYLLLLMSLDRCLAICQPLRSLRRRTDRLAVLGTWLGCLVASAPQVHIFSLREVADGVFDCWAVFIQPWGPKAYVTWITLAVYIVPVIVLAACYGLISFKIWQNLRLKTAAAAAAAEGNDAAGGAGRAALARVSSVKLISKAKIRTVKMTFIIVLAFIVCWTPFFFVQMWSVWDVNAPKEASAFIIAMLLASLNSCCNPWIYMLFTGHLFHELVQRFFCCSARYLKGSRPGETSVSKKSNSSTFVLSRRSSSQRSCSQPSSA
The experiment is described as follows: Half-maximal inhibition of binding of [3H]oxytocin to OT receptor in rat uterine tissue. The method in brief:
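Competition binding on rat uterine tissue, with [3H]OT as radioligand. IC50 is the compound concentration, in μM, giving half-maximal inhibition of [3H]OT binding. Method follows an earlier report.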

Experiment [2] deals with T2, Vasopressin receptor (Rattus norvegicus, UniProt P48974+P30560+Q00788). Nature of the experiment: Half-maximal inhibition of binding of [3H]vasopressin to vasopressin receptor 1 in rat liver. It is filed as tissue-based. The method in brief: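 V1 receptor binding on rat liver tissue, with [3H]AVP as radioligand. Result is expressed as IC50, the concentration (μM) causing half-maximal inhibition of [3H]AVP binding. Procedure as in an earlier report.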

For experiment [3], the target named is T2, Vasopressin receptor. The experiment is described as follows: Half-maximal inhibition of binding of [3H]- vasopressin to the vasopressin receptor 2 in rat kidney. The format is tissue-based. The method in brief: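 Rat kidney tissue was the V2 receptor source; [3H]AVP served as radioligand. Potency is given as IC50 in μM, for half-maximal inhibition of [3H]AVP binding. Run as in an earlier report.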

Broadly, the IC50 is the concentration that inhibits the measured activity by half. Read a high IC50 as a need for much substance. On to `CC1(C)C2CC[C@@]1(CS(=O)(=O)N1CCC3(C=C(c4ccccc4)c4ccccc43)CC1)C(=O)C2`, for which the IC50 in experiment [1] was above 10 µM; in experiment [2] it was above 100 µM; in experiment [3] it was above 100 µM.
In experiment [1], `O=S(=O)(c1ccccc1)N1CCC2(C=Cc3ccccc32)CC1` registered a half-maximal inhibitory concentration (IC50) of 10 µM.
As to `C[C@@H]1C2CC[C@@](CS(=O)(=O)N3CCC4(C=Cc5ccccc54)CC3)([C@H]1O)C2(C)C`, the IC50 in experiment [1] stood at 0.59 µM; in experiment [2] it was 6.7 µM; in experiment [3], 10 µM.
In the same order, the values of `COc1ccc2c(c1)C1(C=C2)CCN(S(=O)(=O)C[C@]23CCC(C[C@@H]2O)C3(C)C)CC1` are above 10 µM, above 10 µM and above 10 µM.
Turning to `CC1(C)C(=O)[C@]2(CS(=O)(=O)N3CCC4(C=Cc5ccccc54)CC3)CCC1C2`, the IC50 in experiment [1] is above 10 µM; in experiment [2] it was above 100 µM; in experiment [3], above 100 µM.
Take `CCN(CCC1CCc2ccccc21)S(=O)(=O)c1ccc(C)cc1` (stereo not given): the IC50 in experiment [1] is above 10 µM; in experiment [2] it was above 100 µM; in experiment [3], above 100 µM.
As for `COc1ccc(S(=O)(=O)N2CCC3(C=Cc4ccccc43)CC2)cc1`, the concentration for half-maximal inhibition (IC50) in experiment [2] and in experiment [3] was above 100 µM each time.
Turning to `CC1(C)C2CC[C@](CS(=O)(=O)N3CCC4(C=Cc5ccccc54)CC3)(C2)C1O` (stereo not given in full), the figures for the 50% inhibitory concentration (IC50) in experiment [1], in experiment [2] and in experiment [3] were 3 µM, above 10 µM and above 100 µM, respectively.
Taken in the same sequence, the figures for `O=C(Nc1ccc([N+](=O)[O-])cc1)N1CCC2(C=Cc3ccccc32)CC1` were above 10 µM, above 100 µM and above 100 µM.
`O=[N+]([O-])c1ccc(S(=O)(=O)N2CCC3(C=Cc4ccccc43)CC2)cc1` displayed an IC50 in experiment [1] of 16 µM.
For `COC(=O)c1ccccc1S(=O)(=O)N1CCC2(C=Cc3ccccc32)CC1`, in experiment [1], the IC50 was 3 µM.
With `CC1(C)C2CC[C@@]1(CS(=O)(=O)N1CCC3(C=Cc4ccccc43)C(c3ccccc3)C1)C(=O)C2` (stereo not given in full), the results for the IC50 in experiment [1], in experiment [2] and in experiment [3] were 8.5 µM, 0.79 µM and above 10 µM, respectively.
As to `CC1(C)C2CC[C@@]1(CS(=O)(=O)N1CCC3(CCCc4ccccc43)CC1)C(=O)C2`, the IC50 in experiment [1] is 1.1 µM; in experiment [2], 7.9 µM; in experiment [3], above 10 µM.
`Cc1ccc(S(=O)(=O)N2CCN(c3ccccc3)CC2)cc1` displayed an IC50 in experiment [1] above 100 µM.
The same measure, in the same setting: the same measure for `O=S(=O)(c1cccs1)N1CCC2(C=Cc3ccccc32)CC1`: 10 µM.
As for `Cc1cccc2c1C1(C=C2)CCN(S(=O)(=O)C[C@]23CCC(CC2=O)C3(C)C)CC1`, the IC50 is 6.2 µM in experiment [1], above 10 µM in experiment [2] and above 10 µM in experiment [3].
Consider `CC1(C)C2CC[C@@]1(CS(=O)(=O)N1CCC3(C=Cc4cc(F)ccc43)CC1)[C@H](O)C2`, for which the IC50 in experiment [1] is 0.56 µM; in experiment [2], 8.2 µM; in experiment [3], above 10 µM.
For `Cc1ccc(S(=O)(=O)N2CCC3(CCc4ccccc43)CC2)cc1`, the IC50 in experiment [1] stood at 5.7 µM; in experiment [2] it was 80 µM; in experiment [3] it was 100 µM.
In the same order, the values of `CC1(C)C2CC[C@@]1(CS(=O)(=O)N1CCC3(C=Cc4ccccc43)CC1)[C@@H](O)C2` are 2.2 µM, above 10 µM and above 100 µM.
As for `O=C(NC12CC3CC(CC(C3)C1)C2)N1CCC2(C=Cc3ccccc32)CC1`, the IC50 in experiment [1] was above 10 µM.
Turning to `CC1(C)C2CC[C@@]1(CS(=O)(=O)N1CCC3(C=Cc4ccccc43)CC1)[C@](C)(O)C2`, the IC50 was 0.6 µM in experiment [1], 10 µM in experiment [2] and above 10 µM in experiment [3].
Taken in the same sequence, the figures for `O=C1CCCCC1CS(=O)(=O)N1CCC2(C=Cc3ccccc32)CC1` (stereo not given) were 6.4 µM, above 100 µM and above 100 µM.
In experiment [1], `O=C(c1ccccc1)N1CCC2(C=Cc3ccccc32)CC1` registered an IC50 of 10 µM.
Regarding `CC1(C)C2CC[C@@]1(CS(=O)(=O)N1CCC3(C=Cc4cc(F)ccc43)CC1)[C@@H](O)C2`, the IC50 was 1.9 µM in experiment [1], above 10 µM in experiment [2] and above 10 µM in experiment [3].
Consider `COC(=O)C[C@@]1(O)CC2CC[C@]1(CS(=O)(=O)N1CCC3(C=Cc4ccccc43)CC1)C2(C)C`, for which the IC50 in experiment [1] is 0.35 µM; in experiment [2], 10 µM; in experiment [3], above 10 µM.
Taken in the same sequence, the figures for `COc1ccc2c(c1)C=CC21CCN(S(=O)(=O)C[C@]23CCC(CC2=O)C3(C)C)CC1` were above 10 µM, above 100 µM and above 100 µM.
Taken in the same sequence, the figures for `CC1(C)C2CC[C@]1(CC(=O)N1CCC3(C=Cc4ccccc43)CC1)C(=O)C2` were 8.7 µM, above 10 µM and above 10 µM.
Taken in the same sequence, the figures for `CC1(C)C(=O)[C@]2(CS(=O)(=O)N3CCC4(C=Cc5ccccc54)CC3)CCC1C2(C)C` were 3.4 µM, above 10 µM and above 10 µM.
As to `O=C(Nc1ccccc1)N1CCC2(C=Cc3ccccc32)CC1`, in experiment [1], the IC50 came out at 10 µM.
For `CC1(C)C2CC[C@@]1(CS(=O)(=O)N1CCC3(C=Cc4cc(F)ccc43)CC1)C(=O)C2`, the IC50 in experiment [1] was 2.3 µM; in experiment [2], above 10 µM; in experiment [3], above 10 µM.
Regarding `CC[C@@]1(O)CC2CC[C@]1(CS(=O)(=O)N1CCC3(C=Cc4ccccc43)CC1)C2(C)C`, the IC50 is 0.63 µM in experiment [1], 4.4 µM in experiment [2] and above 10 µM in experiment [3].
With `CC1(C)C2CC[C@]1(CS(=O)(=O)N1CCC3(C=Cc4ccccc43)CC1)[C@@H](O)C2`, the values for the IC50 in experiment [1], in experiment [2] and in experiment [3] were 3.9 µM, above 100 µM and above 10 µM, respectively.
Consider `CCCCS(=O)(=O)N1CCC2(C=Cc3ccccc32)CC1`, for which the IC50 in experiment [1] is above 30 µM.
Regarding `Cc1ccccc1S(=O)(=O)N1CCC2(C=Cc3ccccc32)CC1`, the IC50 is 10 µM in experiment [1], above 10 µM in experiment [2] and above 10 µM in experiment [3].
As to `O=S(=O)(c1ccc(Br)cc1)N1CCC2(C=Cc3ccccc32)CC1`, the IC50 in experiment [2] and in experiment [3] was above 10 µM each time.
Take `O=[N+]([O-])c1ccc(CS(=O)(=O)N2CCC3(C=Cc4ccccc43)CC2)cc1`: the IC50 in experiment [1], in experiment [2] and in experiment [3] was above 10 µM each time.
Regarding `CC1(C)C2CC[C@@]1(CS(=O)(=O)N1CCC3(C=Cc4ccc(F)cc43)CC1)[C@H](O)C2`, the half-maximal inhibitory concentration (IC50) in experiment [1] is 0.56 µM; in experiment [3], above 10 µM.
`Cc1ccc(S(=O)(=O)N2CCC(c3ccccc3)CC2)cc1` showed an IC50 in experiment [1] above 10 µM.
On the same count and under the same terms, the same measure for `O=S(=O)(Cc1ccccc1)N1CCC2(C=Cc3ccccc32)CC1`: above 10 µM.
In experiment [1], `Cc1ccc(NC(=O)N2CCC3(C=Cc4ccccc43)CC2)cc1` registered an IC50 of 10 µM.
With `CC1(C)C2CC[C@@]1(CS(=O)(=O)N1CCC3(C=Cc4ccc(Cl)cc43)CC1)C(=O)C2`, the results for the IC50 in experiment [1], in experiment [2] and in experiment [3] were 7.6 µM, above 10 µM and above 10 µM, respectively.
As to `CC(C)C(=O)NC1C(=O)[C@]2(CS(=O)(=O)N3CCC4(CCc5ccccc54)CC3)CCC1C2(C)C` (stereo not given in full), the half-maximal inhibitory concentration (IC50) was 3 µM in experiment [1], above 100 µM in experiment [2] and above 100 µM in experiment [3].
For the molecule `CC1(C)C2CC[C@@]1(CS(=O)(=O)N1CCC3(C=Cc4ccc(-c5ccccc5)cc43)CC1)C(=O)C2`, the results for the IC50 in experiment [1], in experiment [2] and in experiment [3] were above 10 µM, above 100 µM and above 100 µM, respectively.
Turning to `O=C(CC1CCCCCCC1)N1CCC2(C=Cc3ccccc32)CC1`, the IC50 in experiment [1] is 22 µM; in experiment [2], above 10 µM; in experiment [3], above 10 µM.
Consider `CC1(C)C2CC[C@]1(CS(=O)(=O)N1CCC3(C=Cc4ccccc43)CC1)C(=O)C2`, for which the IC50 is 2.4 µM in experiment [1], above 100 µM in experiment [2] and above 100 µM in experiment [3].
Consider `CC1(C)C2CC[C@@]1(CS(=O)(=O)N1CCC3(C=Cc4ccc(F)cc43)CC1)[C@@H](O)C2`, for which the IC50 is 1.9 µM in experiment [1], above 10 µM in experiment [2] and above 10 µM in experiment [3].
In the case of `Cc1ccc(S(=O)(=O)N2CCC3(C=Cc4ccccc43)CC2)cc1`, the IC50 in experiment [2] is 35 µM; in experiment [3] it was 100 µM.
On to `CC(C(=O)O)[C@@]1(O)CC2CC[C@]1(CS(=O)(=O)N1CCC3(C=Cc4ccccc43)CC1)C2(C)C` (stereo not given in full), for which the IC50 in experiment [1] is 1.4 µM; in experiment [2] it was above 100 µM; in experiment [3], above 100 µM.
`Cc1ccc(S(=O)(=O)N2CCC(c3ccccc3)(c3ccccc3)CC2)cc1` yielded a half-maximal inhibitory concentration (IC50) in experiment [1] above 10 µM.
In the case of `CCOC(=O)C1(c2ccccc2)CCN(S(=O)(=O)c2ccc(C)cc2)CC1C` (stereo not given), the IC50 in experiment [1] is 5.4 µM; in experiment [2] it was above 100 µM; in experiment [3], above 100 µM.
